Molecules are shown by their SMILES.

From ChEMBL document CHEMBL4834426, “Antimalarial Benzimidazole Derivatives Incorporating Phenolic Mannich Base Side Chains Inhibit Microtubule and Hemozoin Formation: Structure-Activity Relationship and In Vivo Oral Efficacy Studies” (J Med Chem, 2021) come the findings set out here.

The test system of data set [1] is Plasmodium falciparum. Kind of data set: Antiplasmodial activity against […] Plasmodium falciparum NF54 late gametocytes transfected with GFP-Luc […] at 5 uM incubated for 48 hrs by microscopy based luciferase reporter gene assay relative to control. The data set is classed as functional. An outline of the steps:
(§1)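 NF54-Pfs16-GFP-Luc gametocytes, assays set up day 5 (early, stage II/III) or day 10 (late, stage IV/V). Culture at 2−3% gametocytemia, 1.5% hematocrit, 48 h drug exposure at 37 °C under 90% N₂/5% O₂/5% CO₂. Lysates mixed with luciferin; bioluminescence read with 10 s integration. Dual-point: one biological repeat in technical triplicate. Methylene blue (5 μM) reference.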
On the technique in general: Reporter assays use an easily measured gene product as a stand-in for the process of interest.

Data set [2] relates to Plasmodium falciparum. Kind of data set: Antimalarial activity against asexual blood stage multi drug-resistant Plasmodium falciparum K1 infected in erythrocytes assessed as reduction in parasitemia incubated up to 72 hrs by [3H]hypoxanthine incorporation assay. Format: functional, organism-based. An outline of the steps: (§2)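 [³H]-Hypoxanthine incorporation assay (modified) on asexual blood-stage P. falciparum in vitro. IC₅₀ values are means of ≥2 independent experiments.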

The subject of data set [3] is Plasmodium falciparum. Kind of data set: Antiplasmodial activity against […] Plasmodium falciparum NF54 early gametocytes transfected with GFP-Luc […] incubated for 48 hrs by microscopy based luciferase reporter gene assay relative to control. Format: functional, organism-based. The following applies: NF54, 48 h. An outline of the steps: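 Transgenic NF54-Pfs16-GFP-Luc gametocytes, read by luciferase reporter. Early assays were set up on day 5 (50% stage II/50% stage III) and late assays on day 10 (40% stage IV/60% stage V). Luciferin was added to lysates at room temperature and bioluminescence read. Methylene blue (5 μM) was the reference. Single-point screens at 1 and 5 μM used n=1 in technical triplicate. IC₅₀ came from a normalized nonlinear fit, n≥3 in triplicate.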

The nature of data set [4]: Resistance index, ratio of IC50 for antimalarial activity against asexual blood stage multi drug-resistant Plasmodium falciparum K1 to IC50 for antimalarial activity against asexual blood stage drug-sensitive Plasmodium falciparum NF54. Format: functional. An outline of the steps: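 Resistance index is IC₅₀(K1)/IC₅₀(NF54). Both IC₅₀s came from the [³H]-hypoxanthine incorporation assay, as means of ≥2 independent experiments.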

The test system of another data set is CHO. Briefly: Cytotoxicity against CHO cells assessed as inhibition of cell viability by MTT assay. The following applies: Cricetulus griseus. The data set is classed as cell-based. A general note: Tetrazolium dyes change colour on reduction, which living cells bring about.
Data set [5] deals with Plasmodium falciparum. Briefly: Antiplasmodial activity against […] Plasmodium falciparum NF54 early gametocytes transfected with GFP-Luc […] at 5 uM incubated for 48 hrs by microscopy based luciferase reporter gene assay relative to control. The data set is classed as functional. In outline:
as §1

In data set [6] the test system is Plasmodium falciparum. Briefly: Antimalarial activity against asexual blood stage drug-sensitive Plasmodium falciparum NF54 infected in erythrocytes assessed as reduction in parasitemia incubated up to 72 hrs by [3H]hypoxanthine incorporation assay. Format: functional, organism-based. In outline: as §2
Data set [7] concerns Plasmodium falciparum. Briefly: Antiplasmodial activity against […] Plasmodium falciparum NF54 early gametocytes transfected with GFP-Luc […] at 1 uM incubated for 48 hrs by microscopy based luciferase reporter gene assay relative to control. Format: functional. In outline:
as §1

Data set [8] can be described thus: Selectivity index, ratio of IC50 for Cytotoxicity against CHO cells assessed as inhibition of cell viability by MTT assay to IC50 for antimalarial activity against asexual blood stage Plasmodium falciparum NF54 assessed as reduction in parasitemia incubated up to 72 hrs by [3H]hypoxanthine incorporation assay. The data set is classed as toxicity, cell-based. The following applies: hamster, read-out: Selectivity Index. An outline of the steps:
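Selectivity index is IC₅₀(CHO)/IC₅₀(NF54). […] IC₅₀ came from nonlinear dose-response fitting. Parasite IC₅₀ came from the [³H]-hypoxanthine assay.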

Data set [9] concerns Plasmodium falciparum. Briefly: Antiplasmodial activity against […] Plasmodium falciparum NF54 late gametocytes transfected with GFP-Luc […] at 1 uM incubated for 48 hrs by microscopy based luciferase reporter gene assay relative to control. The data set is classed as functional. In outline: as §1

The inhibition is the relative decrease from the control value, in per cent. What is called IC50 is the concentration that gives 50% inhibition. In the case of `CCN(CC)Cc1cccc(Nc2nc3ccccc3n2Cc2ccc(F)cc2)c1O`, the inhibition at 5 µM came to 58% with Plasmodium falciparum [1] and 91% in the data set with Plasmodium falciparum [5]. In addition, the half-inhibitory concentration (IC50) in the data set with Plasmodium falciparum [2] is 180 nM; with Plasmodium falciparum [3], 2230 nM; in the data set on CHO, > 50000 nM; in the data set with Plasmodium falciparum [6] it was 360 nM. The Ratio IC50 in data set [4] was found to be 0.5. The inhibition at 1 µM in the data set on Plasmodium falciparum [7] amounted to 65%; in the data set on Plasmodium falciparum [9], 36%. The selectivity ratio at 72 h in [8] is > 136.
As for `CCN(CC)Cc1cc(C)cc(Nc2nc3ccccc3n2Cc2ccc(F)cc2)c1O`, the inhibition at 5 µM in the data set on Plasmodium falciparum [1] was determined as 58%; in the data set on Plasmodium falciparum [5], 97%. The IC50 was 210 nM in the data set on Plasmodium falciparum [2], 880 nM in the data set with Plasmodium falciparum [3], 18700 nM with CHO and 550 nM in the data set with Plasmodium falciparum [6]. Besides, the Ratio IC50 in data set [4] is 0.38. For the same compound, the values for the inhibition at 1 µM with Plasmodium falciparum [7] and in the data set with Plasmodium falciparum [9] were 81% and 41%, respectively. The selectivity ratio at 72 h in [8] amounted to 34.
With `CCN(CC)Cc1c(Cl)ccc(Nc2nc3ccccc3n2Cc2ccc(C(F)(F)F)cc2)c1O`, the inhibition at 5 µM with Plasmodium falciparum [1] was 1%; in the data set with Plasmodium falciparum [5] it was 59%. The IC50 with Plasmodium falciparum [2] was 380 nM; in the data set on Plasmodium falciparum [3], 3060 nM; with CHO, > 50000 nM; with Plasmodium falciparum [6], 1840 nM. The Ratio IC50 in data set [4] was 0.21. Further, the values for the inhibition at 1 µM in the data set with Plasmodium falciparum [7] and in the data set on Plasmodium falciparum [9] were 7% and 5%, respectively. The selectivity ratio at 72 h in data set [8] is > 27.
On to `CCN(CC)Cc1ccc(Nc2nc3ccccc3n2Cc2ccc(C(F)(F)F)cc2)cc1O`, for which the inhibition at 5 µM in the data set on Plasmodium falciparum [1] turned out to be 24%; in the data set with Plasmodium falciparum [5] it was 41%. Moreover, the IC50 with Plasmodium falciparum [2] was found to be 870 nM; in the data set on CHO it was 41500 nM; in the data set on Plasmodium falciparum [6], 470 nM. The Ratio IC50 in [4] worked out at 1.85. Also, the results for the inhibition at 1 µM in the data set on Plasmodium falciparum [7] and in the data set with Plasmodium falciparum [9] were 36% and 2%, respectively. Also, the selectivity ratio at 72 h in data set [8] was 88.3.
In the case of `CCN(CC)Cc1cc(C)cc(Nc2nc3ccccc3n2Cc2ccc(C#N)cc2)c1O`, the inhibition at 5 µM in the data set on Plasmodium falciparum [1] turned out to be 52%; in the data set on Plasmodium falciparum [5], 98%. For the same compound, the concentration for half-maximal inhibition (IC50) in the data set on Plasmodium falciparum [2] was 460 nM; with CHO, 14200 nM; in the data set with Plasmodium falciparum [6] it was 650 nM. Also, in data set [4], the Ratio IC50 amounted to 0.71. Further, the inhibition at 1 µM was 39% with Plasmodium falciparum [7] and 15% in the data set on Plasmodium falciparum [9]. Also, the selectivity ratio at 72 h in data set [8] came out at 21.8.
In the case of `CCN(CC)Cc1cc(Nc2nc3ccccc3[nH]2)ccc1O`, the inhibition at 5 µM with Plasmodium falciparum [1] turned out to be 28%; in the data set on Plasmodium falciparum [5] it was 9%. For the same compound, the IC50 was 7270 nM in the data set on Plasmodium falciparum [2], > 50000 nM in the data set on CHO and 800 nM in the data set with Plasmodium falciparum [6]. In addition, the Ratio IC50 in data set [4] was 9.09. In addition, the inhibition at 1 µM in the data set with Plasmodium falciparum [7] turned out to be 30%; in the data set on Plasmodium falciparum [9], 0%. Besides, in data set [8], the selectivity ratio at 72 h was > 62.
On to `CC(C)(C)NCc1cc(C(C)(C)C)cc(Nc2nc3cc(F)c(F)cc3[nH]2)c1O`, for which the inhibition at 5 µM in the data set on Plasmodium falciparum [1] and in the data set on Plasmodium falciparum [5] was 0% throughout. The IC50 with Plasmodium falciparum [2] stood at 280 nM; with CHO, 34200 nM; in the data set on Plasmodium falciparum [6] it was 150 nM. Besides, in data set [4], the Ratio IC50 was 1.87. Besides, the inhibition at 1 µM in the data set on Plasmodium falciparum [7] and with Plasmodium falciparum [9] was 0% throughout. Moreover, the selectivity ratio at 72 h in data set [8] was determined as 228.
Take `CCN(CC)Cc1cc(Nc2nc3ccccc3n2Cc2ccc(F)cc2)ccc1O`: the values for the inhibition at 5 µM in the data set on Plasmodium falciparum [1] and in the data set with Plasmodium falciparum [5] were 39% and 59%, respectively. The 50% inhibitory concentration (IC50) was 1950 nM in the data set on Plasmodium falciparum [2], 12000 nM in the data set on CHO and 680 nM in the data set with Plasmodium falciparum [6]. The Ratio IC50 in [4] is 2.87. The results for the inhibition at 1 µM with Plasmodium falciparum [7] and in the data set with Plasmodium falciparum [9] were 33% and 11%, respectively. Also, the selectivity ratio at 72 h in data set [8] stood at 17.6.
